Calls of active or inactive are those of the source. The calls are words filed in the database; no cut-off is given here.
Tests used:
HEK293 [1] = assay: Cytotoxicity against human HEK293 cells assessed as decrease in cell viability after 48 hrs neutral red dye assay; type: functional, cell-based; conditions: HEK293, 48 h
In short: (§1)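 5x10^4 cells/well grown to sub-confluence (24-36 h), then exposed to compound 48 h. Neutral red dye 3+1 h, solubilised in 50% ethanol/1% acetic acid, absorbance 540 nm (690 nm background). Viability as percent of vehicle-treated cells; pEC50 by non-linear sigmoidal regression over 4 concentrations, triplicate on two independent days. Controls 30 mM sodium azide, 2% Triton-X. HEK293-hSERT cells kept in Geneticin, used up to 30 passages.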

SH-SY5Y [2] = assay: Cytotoxicity against human SH-SY5Y cells expressing human SERT assessed as decrease in cell viability after 48 hrs neutral red dye assay; type: functional, cell-based
DG-75 [3] = assay: Cytotoxicity against human chemoresistant DG75 cells expressing SERT assessed as decrease in cell viability 10 or 50 uM after 72 hrs Alamar blue assay; type: functional, cell-based; conditions: DG-75, 72 h
In short: (§2)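 1-5x10^4 cells/200 µl given 10 or 50 µM for 24 h (MUTU-I, MDA-MB231, PBMC) or […]. Alamar Blue at 37 °C in the dark 4-6 h, then fluorescence read with 544/590 nm. Media-only background subtracted; untreated cells set as 100% viability. Mean of six points (triplicate, two independent days). PBMCs from a healthy donor, isolated by ficoll density separation.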

DG-75 [4] = assay: Antiproliferative activity against human DG75 cells after 24 hrs Alamar blue assay; type: functional, cell-based; conditions: DG-75, 24 h
In short: (§3)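 Alamar Blue viability: 1-5x10^4 cells/well treated 24 h, then Alamar Blue (pre-warmed) 4-6 h at 37 °C in the dark. Fluorescence read at 590 nm (excitation 544 nm), background of medium plus dye subtracted, untreated cells = 100% viability. Miconazole 10 µM as cell-death control. Range 1 µM-1 mM, triplicate on two independent days. pEC50 from non-linear sigmoidal regression.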

SH-SY5Y [5] = assay: Antiproliferative activity against human SH-SY5Y cells after 24 hrs Alamar blue assay; type: functional, cell-based; in short: as §3
[6] = Antiproliferative activity against human chemosensitive MUTU-I cells after 24 hrs Alamar blue assay; type: functional, cell-based; in short: as §3
[7] = biological target: T1, Sodium-dependent serotonin transporter (Homo sapiens, UniProt P31645); conditions: HEK293, at 1 µM
Target sequence in this assay (P31645 whole entry, looked up): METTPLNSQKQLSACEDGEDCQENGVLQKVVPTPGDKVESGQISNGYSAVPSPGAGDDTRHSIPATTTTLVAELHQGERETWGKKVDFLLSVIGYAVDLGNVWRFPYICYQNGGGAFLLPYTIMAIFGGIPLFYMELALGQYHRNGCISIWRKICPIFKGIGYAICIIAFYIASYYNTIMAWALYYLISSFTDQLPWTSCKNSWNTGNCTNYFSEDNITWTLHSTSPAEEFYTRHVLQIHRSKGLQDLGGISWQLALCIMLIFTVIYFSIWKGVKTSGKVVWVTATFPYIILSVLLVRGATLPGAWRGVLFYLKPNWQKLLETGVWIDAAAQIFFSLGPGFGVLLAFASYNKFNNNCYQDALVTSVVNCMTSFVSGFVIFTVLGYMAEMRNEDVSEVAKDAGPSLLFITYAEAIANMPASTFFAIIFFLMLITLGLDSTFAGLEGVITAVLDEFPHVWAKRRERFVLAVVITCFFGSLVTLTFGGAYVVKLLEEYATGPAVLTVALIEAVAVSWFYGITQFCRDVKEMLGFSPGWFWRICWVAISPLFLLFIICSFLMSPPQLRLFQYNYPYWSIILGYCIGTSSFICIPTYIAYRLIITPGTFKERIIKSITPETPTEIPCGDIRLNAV

[8] = biological target: T1, Sodium-dependent serotonin transporter; conditions: HEK293, at 100 µM
Target sequence in this assay (P31645 whole entry, looked up): as above

HEK293 [9] = assay: Cytotoxicity against human HEK293 cells expressing human SERT assessed as decrease in cell viability after 48 hrs neutral red dye assay; type: functional, cell-based; conditions: HEK293, 48 h; in short: as §1
PBMC = assay: Cytotoxicity against human PBMC cells assessed as decrease in cell viability 10 or 50 uM after 24 hrs Alamar blue assay; type: cell-based; in short: as §2
[10] = biological target: T1, Sodium-dependent serotonin transporter; assay: Inhibition of [3H]-serotonin reuptake at human SERT expressed in HEK293 cells after 15 to 20 mins by fluorescence neurotransmitter transporter assay; type: cell-based
Target sequence in this assay (P31645 whole entry): as the sequence (P31645 whole entry, looked up) above

[11] = biological target: T2, Tyrosine-protein phosphatase non-receptor type 1 (Homo sapiens) (UniProt P18031); assay: Inhibition of human recombinant PTP1B in chemosensitive MUTU-I cells after 30 mins; type: cell-based
T2 sequence (whole entry): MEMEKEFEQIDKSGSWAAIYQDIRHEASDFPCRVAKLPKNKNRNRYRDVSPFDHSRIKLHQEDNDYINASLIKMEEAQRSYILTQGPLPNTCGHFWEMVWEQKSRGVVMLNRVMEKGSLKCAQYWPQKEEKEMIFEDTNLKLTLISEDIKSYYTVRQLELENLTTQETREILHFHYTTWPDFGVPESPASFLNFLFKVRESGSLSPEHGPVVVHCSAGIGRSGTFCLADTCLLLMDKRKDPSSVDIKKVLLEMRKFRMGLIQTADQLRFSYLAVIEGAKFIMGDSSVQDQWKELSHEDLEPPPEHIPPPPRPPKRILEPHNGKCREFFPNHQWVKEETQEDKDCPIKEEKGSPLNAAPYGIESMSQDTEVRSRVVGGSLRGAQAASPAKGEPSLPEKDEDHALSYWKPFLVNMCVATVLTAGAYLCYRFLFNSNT
In short: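 Recombinant PTP1B expressed in E. coli, incubated with compound and a phosphopeptide substrate for 30 min at 30 °C. Released phosphate detected by malachite green at 620 nm and quantified against a phosphate standard curve. Suramin as positive control.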

Tubulin (Homo sapiens) = Tubulin (Homo sapiens) (UniProt P68371+Q9H4B7+P0DPH7+P68366+Q13509+Q71U36+P04350+Q3ZCM7+P07437+P68363+Q9BQE3+Q6PEY2+Q13885+Q9BVA1+Q9BUF5); assay: Inhibition of tubulin polymerisation in human chemosensitive MUTU-I cells after 30 mins; type: cell-based
MUTU-I [12] = assay: Induction of apoptosis in human chemosensitive MUTU-I cells assessed as chromatin condensation and membrane bledding at 10 uM after 4 hrs; type: functional, cell-based
In short: (§4)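 Cells at 3x10^5 cells/mL exposed for 4 h or 8 h. 150 µl aliquots were cytocentrifuged onto slides (500 ×g, 2 min), air-dried, methanol-fixed, and stained with eosin Y and methylene blue. Morphology was examined by light microscopy at 60x.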

MUTU-I [13] = assay: Induction of apoptosis in human chemosensitive MUTU-I cells assessed as caspase 3/7 activation at 10 uM after 5 hrs; type: functional, cell-based
In short: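 Caspase 3/7 activity by homogeneous fluorogenic kit: 0.5x10^5 cells exposed to compound (10 µM) for 5 h, then 100 µl Z-DEVD-R110 substrate added. After 2 h, cleaved substrate measured at 521 nm (excitation 499 nm).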

MUTU-I [14] = assay: Induction of apoptosis in human chemosensitive MUTU-I cells assessed as accumulation at G2/M phase after 2 to 8 hrs by propidium iodide FACS analysis relative to taxol; type: functional, cell-based
In short: (§5)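 750,000 MUTU-I cells per sample treated for the stated time, then harvested (300 ×g, 5 min), washed in ice-cold PBS and fixed overnight at 4 °C in 70% ethanol. Stained with RNase A and propidium iodide, 30 min at 37 °C in the dark. Flow cytometry counted 10,000 gated cells for cell-cycle phases. Taxol 10 µM as positive control.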

[15] = Induction of apoptosis in human chemosensitive MUTU-I cells assessed as accumulation at pre-G1 phase at 10 uM by propidium iodide FACS analysis; type: functional; in short: as §5
MUTU-I [16] = assay: Induction of apoptosis in human chemosensitive MUTU-I cells assessed as chromatin condensation and membrane bledding at 10 uM after 8 hrs; type: functional, cell-based; in short: as §4
MUTU-I [17] = assay: Induction of apoptosis in human chemosensitive MUTU-I cells assessed as induction of PARP cleavage at 10 uM after 8 hrs; type: functional, cell-based
In short: (§6)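 PARP cleavage by Western blot: 5x10^6 cells pelleted (500 ×g, 5 min), washed, and lysed in Laemmli buffer with protease inhibitors. Lysates run on 8% SDS-PAGE, transferred to PVDF, and probed with anti-PARP detecting full-length 113 kDa and cleaved 85 kDa forms. HRP secondary antibody, chemiluminescence detection.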

MUTU-I [18] = assay: Induction of apoptosis in human chemosensitive MUTU-I cells assessed as caspase 3/7 activation at 10 uM after 4 hrs; type: functional, cell-based
MUTU-I [19] = assay: Induction of apoptosis in human chemosensitive MUTU-I cells assessed as induction of PARP cleavage at 10 uM after 4 hrs; type: functional, cell-based; in short: as §6

SMILES	EC50 (HEK293 [1]) [µM]	EC50 (SH-SY5Y [2]) [µM]	EC50 (DG-75 [3]) [µM]	EC50 (DG-75 [4]) [µM]	EC50 (SH-SY5Y [5]) [µM]	EC50 [6] [µM]	inhibition [7] [%]	inhibition [8] [%]	EC50 (HEK293 [9]) [µM]	further results
CN(C)CCCC1(c2ccc(F)cc2)OCc2cc(C#N)ccc21 (configuration not stated) [CITALOPRAM]	15.8	25.1	12.6							
CSc1ccc(CC(Cc2ccc(SC)cc2)NC(C)=O)cc1		3980	3980	398	15800	158	0	28	39.8	
NC(Cc1ccc(Cl)cc1)Cc1ccc(Cl)cc1				25.1	5.01	0.158				Activity (PBMC): Toxic
CSc1ccc(CC(C)N)cc1 (configuration not stated) [4-METHYLTHIOAMPHETAMINE]	20	631	316						25.1	IC50 [10]: 0.2 µM
O=[N+]([O-])/C(=C\c1ccc(Cl)cc1)Cc1ccc(Cl)cc1Cl				3.16	25.1	3.16				
O=C(Cc1ccc2c(c1)OCO2)Cc1ccc2c(c1)OCO2	1260	> 10000	3160	158	251	100			5010	
COc1ccc(CC(N)Cc2ccc(OC)cc2)cc1	31.6	20	20	398	20	794	11	65	25.1	
O=[N+]([O-])/C(=C\c1ccc(Cl)cc1)Cc1ccc(Cl)cc1				12.6	2.51	1	0	23		inhibition [11]: inactive; inhibition (Tubulin (Homo sapiens)): inactive; Activity (MUTU-I [12]): Active; Activity (MUTU-I [13]): Active; Activity (MUTU-I [14]): Active; Activity [15]: 41%; Activity (MUTU-I [16]): Active; Activity (MUTU-I [17]): Active; Activity (MUTU-I [18]): Active; Activity (MUTU-I [19]): Active
OC(Cc1ccc2c(c1)OCO2)Cc1ccc2c(c1)OCO2				126	158	39.8				
CSc1ccc(CC(N)Cc2ccc(SC)cc2)cc1	20	20	25.1	25.1	12.6	12.6	50	98	31.6	IC50 [10]: 2.5 µM; Activity (PBMC): Toxic
O=CNC(Cc1ccc2c(c1)OCO2)Cc1ccc2c(c1)OCO2	> 10000	> 10000	15.8	158	224	63.1	18	55	1580	
